Laboratory results taken from ChEMBL document CHEMBL1141128, “Structure-activity relationship study on a simple cationic peptide motif for cellular delivery of antisense peptide nucleic acid” (J Med Chem, 2005).
Non-standard residues stand in square brackets, D forms with d. Residues, ends and D or L forms follow the SMILES beside them. Lys(Me2) = CN(C)CCCC[C@H](N)C(=O)O; hLys = NCCCCC[C@H](N)C(=O)O; Nlys = NCCCCNCC(=O)O

What was measured:
BCL1 [1] = experiment: Inhibitory concentration against BCL1 cell proliferation in WST-1 assay; type: functional, Mus musculus
Method in brief: (§1)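 BCL1 cells, 2000 per well, grown in DMEM with 10% FBS at 37 °C and 5% CO2. Exposed to conjugate for 3 days, then viable cells read by WST-1 absorbance at 450 nm. Value is the concentration at which absorbance fell below 50% of untreated control; triplicates.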

CD40 mRNA [2] = experiment: […] CD40 expression in BCL1 cells treated with 10 uM peptide nucleic acid (PNA)conjugate; n=3; type: functional, cell-based; details: Mus musculus
Method in brief: (§2)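 Mouse BCL1 cells in DMEM with 10% FBS, given conjugate at 1, 3 or 10 μM by free uptake (no transfection agent) for 3 days. Cells trypsinised and stained 1 h with FITC anti-CD40 (HM40-3) or isotype control, then surface CD40 read by flow cytometry. Results are % untreated control, mean ± SD, n = 3.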

[3] = Half-life of the conjugate when treated with 10% foetal bovine serum for enzymatic stability; type: ADME, Bos taurus; details: cattle
Method in brief: (§3)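 Conjugates at 20 μM in 10% FBS RPMI 1640 medium or 25% mouse serum (Hepes-stabilised, diluted in PBS, pH 7.1–7.4), incubated at 37 °C. Sampled to 168 h (FBS) or 48 h (serum); proteins precipitated with 10% DCA, PNA 6mer internal standard added. Analysed by C3 RP-HPLC at 60 °C; t1/2 from normalised full-length peak area versus time.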

CD40 mRNA [4] = experiment: […] CD40 expression in BCL1 cells treated with 1 uM peptide nucleic acid (PNA)conjugate; n=3; type: functional, cell-based; details: Mus musculus; method in brief: as §2
[5] = Half-life of the conjugate when treated with 25% murine serum for enzymatic stability; type: ADME; details: mouse; method in brief: as §3
CD40 mRNA [6] = experiment: […] CD40 expression in BCL1 cells treated with 3 uM peptide nucleic acid (PNA)conjugate; n=3; type: functional, cell-based; details: Mus musculus; method in brief: as §2
[7] = Half-life of the conjugate when treated with 25% murine serum for enzymatic stability; No data available; type: ADME; details: mouse; method in brief: as §3
BCL1 [8] = experiment: Inhibitory concentration against BCL1 cell proliferation in WST-1 assay; Range 10-20; type: functional, Mus musculus; method in brief: as §1

| SMILES | IC50 for cell proliferation (BCL1 [1]) [µM] | UTC (CD40 mRNA [2]) [%] | half-life [3] [h] | UTC (CD40 mRNA [4]) [%] | half-life [5] [h] | UTC (CD40 mRNA [6]) [%] | T1/2 [7] | IC50 (BCL1 [8]) [µM] |
| --- | --- | --- | --- | --- | --- | --- | --- | --- |
| CN(C)CCCC[C@H](NC(=O)[C@H](CCCCN)NC(=O)[C@H](CCCCN)NC(=O)[C@H](CCCCN(C)C)NC(=O)[C@H](CCCCN)NC(=O)[C@@H](N)CCCCN)C(=O)N[C@@H](CCCCN)C(=O)N[C@@H](CCCCN)C(=O)N[C@H](C=O)CCCCN (H-KK[Lys(Me2)]KK[Lys(Me2)]KKK-aldehyde) | 5 | 41 | > 168 | 96 | 22 | 78 | – | – |
| NCCCC[C@@H](C=O)NOC(=O)C(CCCN)NC(=O)[C@H](CCCCN)NOC(=O)C(CCCN)NC(=O)[C@H](CCCCN)NOC(=O)C(CCCN)NC(=O)[C@H](CCCCN)NOC(=O)C(CCCN)NC(=O)[C@@H](N)CCCCN (some centres undefined) | 5 | 42 | > 168 | 94 | – | 61 | No data available | – |
| NCCCC[C@@H](C=O)NC(=O)[C@H](Cc1c[nH]cn1)NC(=O)[C@H](CCCCN)NC(=O)[C@H](Cc1c[nH]cn1)NC(=O)[C@H](CCCCN)NC(=O)[C@H](Cc1c[nH]cn1)NC(=O)[C@H](CCCCN)NC(=O)[C@H](Cc1c[nH]cn1)NC(=O)[C@@H](N)CCCCN (H-KHKHKHKHK-aldehyde) | >20 | 73 | > 168 | 88 | 6 | 87 | – | – |
| NCCCCC[C@H](NC(=O)[C@H](CCCCCN)NC(=O)[C@H](CCCCCN)NC(=O)[C@H](CCCCCN)NC(=O)[C@H](CCCCCN)NC(=O)[C@H](CCCCCN)NC(=O)[C@H](CCCCCN)NC(=O)[C@@H](N)CCCCCN)C(=O)N[C@H](C=O)CCCCN (H-[hLys][hLys][hLys][hLys][hLys][hLys][hLys][hLys]K-aldehyde) | 10 | 31 | > 168 | 87 | 17 | 65 | – | – |
| NCCCC[C@@H](C=O)NC(=O)[C@H](CCCCN)NC(=O)[C@H](CCCCN)NOC(=O)[C@H](CCCN)NC(=O)[C@H](CCCCN)NC(=O)[C@H](CCCCN)NOC(=O)[C@H](CCCN)NC(=O)[C@H](CCCCN)NC(=O)[C@@H](N)CCCCN | – | 34 | > 168 | 94 | 18 | 65 | – | 20 |
| NCCCCC[C@H](NC(=O)[C@H](CCCCCN)NC(=O)[C@H](CCCCN)NC(=O)[C@H](CCCCN)NC(=O)[C@H](CCCCN)NC(=O)[C@H](CCCCN)NC(=O)[C@H](CCCCCN)NC(=O)[C@@H](N)CCCCCN)C(=O)N[C@H](C=O)CCCCN (H-[hLys][hLys]KKKK[hLys][hLys]K-aldehyde) | >20 | 34 | 120 | 86 | – | 66 | – | – |
| NCCCC[C@@H](C=O)NOC(=O)[C@H](CCCN)NOC(=O)[C@H](CCCN)NC(=O)[C@H](CCCCN)NC(=O)[C@H](CCCCN)NC(=O)[C@H](CCCCN)NC(=O)[C@H](CCCCN)NOC(=O)[C@H](CCCN)NOC(=O)[C@@H](N)CCCN | – | – | > 168 | – | – | – | No data available | – |
| NCCCC[C@@H](C=O)NC(=O)[C@H](CCCCN)NC(=O)[C@H](CCCCN)NC(=O)[C@H](Cc1c[nH]cn1)NC(=O)[C@H](CCCCN)NC(=O)[C@H](CCCCN)NC(=O)[C@H](Cc1c[nH]cn1)NC(=O)[C@H](CCCCN)NC(=O)[C@@H](N)CCCCN (H-KKHKKHKKK-aldehyde) | – | 52 | > 168 | 86 | 6 | 73 | – | 20 |
| NCCCC[C@H](NC(=O)CN(CCCCN)C(=O)CN(CCCCN)C(=O)CN(CCCCN)C(=O)CN(CCCCN)C(=O)CN(CCCCN)C(=O)CN(CCCCN)C(=O)CN(CCCCN)C(=O)CN(CCCCN)C(=O)CN)C(=O)O (H-G[Nlys][Nlys][Nlys][Nlys][Nlys][Nlys][Nlys][Nlys]K-OH) | – | 56 | > 168 | 92 | > 48 | 80 | – | 20 |
| N=C(N)NCCCC[C@H](NC(=O)[C@H](CCCCNC(=N)N)NC(=O)[C@H](CCCCNC(=N)N)NC(=O)[C@H](CCCCNC(=N)N)NC(=O)[C@H](CCCCNC(=N)N)NC(=O)[C@H](CCCCNC(=N)N)NC(=O)[C@H](CCCCNC(=N)N)NC(=O)[C@@H](N)CCCCNC(=N)N)C(=O)N[C@H](C=O)CCCCN | 5 | 20 | > 168 | 91 | 15 | 45 | – | – |
| NCCCC[C@H](NC(=O)[C@H](CCCCN)NC(=O)[C@H](CCCCN)NC(=O)CN(CCCCN)C(=O)[C@H](CCCCN)NC(=O)[C@H](CCCCN)NC(=O)CN(CCCCN)C(=O)[C@H](CCCCN)NC(=O)[C@@H](N)CCCCN)C(=O)O (H-KK[Nlys]KK[Nlys]KKK-OH) | – | 60 | > 168 | 104 | 29 | 88 | – | 20 |
| NCCCCC[C@H](NC(=O)[C@H](CCCCN)NC(=O)[C@H](CCCCN)NC(=O)[C@H](CCCCCN)NC(=O)[C@H](CCCCN)NC(=O)[C@@H](N)CCCCN)C(=O)N[C@@H](CCCCN)C(=O)N[C@@H](CCCCN)C(=O)N[C@H](C=O)CCCCN (H-KK[hLys]KK[hLys]KKK-aldehyde) | >20 | 31 | > 168 | 76 | 10 | 61 | – | – |
| NCCCC[C@@H](C=O)NOC(=O)C(CCCN)NOC(=O)C(CCCN)NC(=O)[C@H](CCCCN)NC(=O)[C@H](CCCCN)NC(=O)[C@H](CCCCN)NC(=O)[C@H](CCCCN)NOC(=O)C(CCCN)NOC(=O)C(N)CCCN (some centres undefined) | 5 | 52 | – | 97 | – | 69 | – | – |
| NCCCC[C@@H](C=O)NC(=O)[C@H](CCCCN)NC(=O)[C@@H](CCCCN)NC(=O)[C@H](CCCCN)NC(=O)[C@H](CCCCN)NC(=O)[C@@H](CCCCN)NC(=O)[C@H](CCCCN)NC(=O)[C@@H](N)CCCCN | – | 62 | > 168 | 102 | > 48 | 87 | – | 20 |
| CN(C)CCCC[C@H](NC(=O)[C@H](CCCCN(C)C)NC(=O)[C@H](CCCCN(C)C)NC(=O)[C@H](CCCCN(C)C)NC(=O)[C@H](CCCCN(C)C)NC(=O)[C@H](CCCCN(C)C)NC(=O)[C@H](CCCCN(C)C)NC(=O)[C@@H](N)CCCCN(C)C)C(=O)N[C@H](C=O)CCCCN (H-[Lys(Me2)][Lys(Me2)][Lys(Me2)][Lys(Me2)][Lys(Me2)][Lys(Me2)][Lys(Me2)][Lys(Me2)]K-aldehyde) | 10 | 71 | > 168 | 94 | > 48 | 89 | – | – |
| NCCCC[C@@H](C=O)NC(=O)[C@H](Cc1c[nH]cn1)NC(=O)[C@H](Cc1c[nH]cn1)NC(=O)[C@H](Cc1c[nH]cn1)NC(=O)[C@H](Cc1c[nH]cn1)NC(=O)[C@H](Cc1c[nH]cn1)NC(=O)[C@H](Cc1c[nH]cn1)NC(=O)[C@H](Cc1c[nH]cn1)NC(=O)[C@@H](N)Cc1c[nH]cn1 (H-HHHHHHHHK-aldehyde) | >20 | 64 | > 168 | 81 | 44 | 74 | – | – |
